Assay outcomes as filed in PubChem.
Shown are actives, neighbours in structure and some others; about 2.6% of the full set was active somewhere.
Scp-1 inhibitor – Scp-1 phosphatase inhibitors, primary screen, biochemical, colorimetric, uHTS; 340,000 tested, 0.88% active; Carboxy-terminal domain RNA polymerase II polypeptide A small phosphatase 1 (Homo …; Recombinant Scp1, phosphopeptide, malachite green phosphate absorbance; inhibition, % at 20 µM; AID 493091, 2011;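 active = inhibition above about 50% at 20 µM, limit read from the data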
Target sequence (Q9GZU7 76-261 limits assumed): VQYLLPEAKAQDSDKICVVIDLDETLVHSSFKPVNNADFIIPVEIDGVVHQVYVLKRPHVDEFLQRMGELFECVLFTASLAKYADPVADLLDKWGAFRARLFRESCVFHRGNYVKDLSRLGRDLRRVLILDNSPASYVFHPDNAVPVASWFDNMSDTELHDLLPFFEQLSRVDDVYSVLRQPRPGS
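Material: truncated SCP-1 phosphatase (76-261aa) / Buffer or medium: 50 mM Tris acetate pH 5.5, 0.005% Tween-20, 10 mM MgCl2 / Compound dosing: one concentration, 20 µM, with 1.0% DMSO / Incubation: 45 min room-temperature reaction, 5 min colour, 30 min stabiliser / Detection: colorimetric free-phosphate detection, absorbance 630 nm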
STEP block – STEP phosphatase inhibitors, primary screen, biochemical, fluorescence intensity, uHTS. inhibition, % at 20 µM. recombinant STEP, OMFP fluorogenic substrate. AID 588621, 2011. Tyrosine-protein phosphatase non-receptor type 5 (Homo sapiens), P54829. 360,000 tested, 0.25% active;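 active = inhibition at 20 µM, scaled per plate between control wells, above about 37%, limit read from the data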
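Material: STEP (striatal-enriched tyrosine phosphatase) enzyme, cell-free; Compound dosing: 20 µM single dose in 1% DMSO; Technique: fluorescence read at 480 nm ex / 540 nm em; Times: reaction 20 min, ambient temperature; Medium: 50 mM Bis-Tris pH 6.0 with 2.5 mM DTT and 0.005% Tween 20; Also added: OMFP at 25 µM.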
LMPTP block – LMPTP phosphatase inhibitors, primary screen, biochemical, fluorescence intensity, uHTS; Low molecular weight phosphotyrosine protein phosphatase (Homo sapiens), P24666; recombinant LMPTP-A, OMFP fluorogenic substrate; inhibition, % at 20 µM; 360,000 tested, 0.22% active; AID 651560, 2012;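 active = compounds that cut the enzyme signal by at least half of the control window in the single-dose screen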
Target sequence (P24666 whole entry, looked up): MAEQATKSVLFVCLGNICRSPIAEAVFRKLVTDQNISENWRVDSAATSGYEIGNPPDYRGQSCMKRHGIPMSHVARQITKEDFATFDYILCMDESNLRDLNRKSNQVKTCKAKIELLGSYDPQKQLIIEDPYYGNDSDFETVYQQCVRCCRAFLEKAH
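Material: LMPTP-A; amount: 0.625 nM enzyme; doses: single 20 µM dose; times: reaction 50 min, room temperature, dark; technique: fluorescence intensity of OMFP turnover product; benchmarks: no-enzyme and uninhibited controls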
rCAG RNA binder – binders of r(CAG) RNA repeats, primary screen, biochemical, fluorescence. r(CAG) RNA repeat, TO-PRO-1 dye displacement fluorescence. inhibition, % at 3 µM. 370,000 tested, 1.3% active;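 active = inhibition above the plate cutoff, the mean of all test compounds on that plate plus 3 SD, cut at about 35% in these data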;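 also: higher means more dye released from RNA so lower well fluorescence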
NadD inh – inhibitors of S. aureus NadD, primary screen, biochemical, colorimetric, uHTS; Nicotinate-nucleotide adenylyltransferase NadD (Staphylococcus aureus N315); purified NadD enzyme, colorimetric absorbance read-out; inhibition, % at 20 µM; 360,000 tested, 0.78% active; in the data active = inhibition above about 26%
rCAG binder conf – small molecules binding CAG repeat RNA – biochemical, fluorescence, confirmation | inhibition, % at 3 µM | 4,300 tested, 70% active | shares compounds with rCAG RNA binder | r(CAG) RNA repeat, TO-PRO-1 dye displacement fluorescence;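 active = inhibition above a per-plate cutoff, the mean inhibition of sample wells plus 3 SD, cut at about 35% in these data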;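 also: loss of TO-PRO-1 fluorescence as compound displaces dye from 1x1 AA loop RNA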
dCAG dye counter – displacement of TO-PRO-1 from CAG DNA duplex, counter-screen for rCAG RNA repeat binder project, biochemical, fluorescence, TO-PRO-1 dye, d(CAG) DNA oligo | d(CAG) DNA oligo TO-PRO-1 dye displacement | inhibition, % at 3 µM | shares compounds with rCAG RNA binder | 4,300 tested, 94% active;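 active = inhibition above its plate's cutoff, the mean test-well inhibition plus 3 SD, cut at about 4.8% in these data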;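 also: hits displace the dye from DNA and so lower well fluorescence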
Of the large screens only hits and unclear results are named; the others gave an inactive call (follow-up assays come after a bar, where shown).

Cc1ccc(S(=O)(=O)N2[C@@H](c3ccc(F)cc3)C(C(=O)O)=CC[C@H]2c2ccc(C(C)C)cc2)cc1	rCAG RNA binder 82 | rCAG binder conf 80 | dCAG dye counter 44
O=C(N/N=C/c1ccccc1C(=O)O)c1cccc(S(=O)(=O)Nc2cc(Cl)ccc2Cl)c1	rCAG RNA binder 49 | rCAG binder conf inactive | dCAG dye counter 6.8
Cc1ccc(SCC(=O)N2CCOCC2)cc1	rCAG RNA binder 40 | rCAG binder conf inactive | dCAG dye counter inactive
CCOC(=O)c1sc(N2C(=O)C(O)=C(C(=O)c3ccco3)C2c2cccc(Cl)c2)nc1C (centres undefined)	rCAG RNA binder 74 (no result: Scp-1 inhibitor) | rCAG binder conf 57 | dCAG dye counter 19
Cc1ccc(S(=O)(=O)N2[C@@H](c3ccc(Cl)cc3)C(C(=O)O)=CC[C@H]2c2cccc(Cl)c2)cc1	none
O=C(CCn1nnc2ccccc21)N1CCN(c2ccccc2F)CC1	none (no result: Scp-1 inhibitor, STEP block, LMPTP block, NadD inh)
C[C@H]1COc2cc(Br)ccc2S(=O)(=O)N1Cc1cn(CCC2OCCCO2)nn1	none (no result: Scp-1 inhibitor, STEP block, LMPTP block, NadD inh)
CC(C)CNC(=O)OCc1cn(Cc2ccc(C(F)(F)F)cc2)nn1	none (no result: Scp-1 inhibitor, STEP block, LMPTP block, NadD inh)
CC(=O)c1ccc(-c2ccc(/C=C(/Sc3n[nH]c(C)n3)C(=O)O)o2)cc1	none
COc1ccc(C2CC(c3ccccc3)=NN2c2ccc(Cl)c(C(=O)O)c2)cc1 (centres undefined)	rCAG RNA binder 60.7 | rCAG binder conf 55.4 | dCAG dye counter 17.0
O=C(NCc1ccco1)c1cc(-c2cccs2)nc2ccccc12	none
C=CCN(C(=O)[C@@H](CCCC)[C@@H](O)c1ccc2ccccc2c1)c1ccccc1	none (no result: Scp-1 inhibitor, STEP block, LMPTP block, NadD inh)
CC(OC(=O)c1ccc(NS(=O)(=O)c2ccc3[nH]c(=O)[nH]c3c2)cc1)C(=O)Nc1ccc(Cl)cc1 (centres undefined)	rCAG RNA binder 43 | rCAG binder conf inactive | dCAG dye counter 13
COC(=O)[C@]12C[C@H](CC(=O)NCCCN3CCCC3=O)C(=O)N(Cc3ccco3)C1=C[C@H](C(C)(C)C)O[C@@H]2C	none (no result: Scp-1 inhibitor, STEP block, LMPTP block, NadD inh)
CCOC(=O)C1CSCCS(=O)(=O)N1Cc1ccccc1F (centres undefined)	none (no result: Scp-1 inhibitor, STEP block, LMPTP block, NadD inh)
Cc1cc(-c2n[nH]c(=S)n2N=Cc2ccc(OCc3ccccc3)cc2)n[nH]1	rCAG RNA binder 35 (no result: Scp-1 inhibitor, STEP block, LMPTP block, NadD inh) | rCAG binder conf 40 | dCAG dye counter 9.8
O=C(Nc1ccccc1C(=O)Nc1nnc(C(F)(F)F)s1)c1ccccc1	rCAG RNA binder 38 | rCAG binder conf 72 | dCAG dye counter 33
O=C(CCC1CCCCC1)Nc1ccc(S(=O)(=O)Nc2nccs2)cc1	rCAG RNA binder 53 | rCAG binder conf 43 | dCAG dye counter 14
Cc1occc1C(=O)Nc1nnc(C(F)(F)F)s1	none
CCOC(=O)c1c(NC(=O)c2c(C(=O)O)cccc2[N+](=O)[O-])sc2c1CCCC2	rCAG RNA binder 47 | rCAG binder conf inactive | dCAG dye counter 10.0
CCCCCn1nnnc1C1(C)CCSCC(=O)N1Cc1ccco1 (centres undefined)	none (no result: Scp-1 inhibitor, STEP block, LMPTP block, NadD inh)
O=C(Nc1cccc(C(F)(F)F)c1)Nc1ccc(N2CCCC2)c(S(=O)(=O)Nc2ccccc2Cl)c1	rCAG RNA binder 46 | rCAG binder conf inactive | dCAG dye counter 18
C/C(=N\NC(=O)c1cccc(S(=O)(=O)Nc2ccccc2Cl)c1)c1ccco1	rCAG RNA binder 48 | rCAG binder conf inactive | dCAG dye counter 6.8
O=C(C1CCCN1S(=O)(=O)c1ccc([N+](=O)[O-])cc1)N1CCN(c2ccccc2)CC1 (centres undefined)	none (no result: Scp-1 inhibitor, STEP block, LMPTP block, NadD inh)
O=C(NC1CCCCN(Cc2ccc(Cl)cc2)C1=O)c1ccc(F)cc1 (centres undefined)	none (no result: Scp-1 inhibitor, STEP block, LMPTP block, NadD inh)
CCCc1cc(=O)[nH]c(Nc2ccc(Cl)cc2)n1	rCAG RNA binder 41 | rCAG binder conf inactive | dCAG dye counter 10
COc1cc(C2CC(c3ccccc3)=NN2c2ccccc2)ccc1OCC(=O)O (centres undefined)	rCAG RNA binder 40.7 | rCAG binder conf 50.4 | dCAG dye counter 14.6
O=S(=O)(Nc1cccc(S(=O)(=O)N2CCCCC2)c1)c1ccc(Cl)s1	rCAG RNA binder 45.7 | rCAG binder conf 34.8 | dCAG dye counter 11.6
CCOC(=O)CNC(=O)N(C)[C@H]1C[C@H]2c3[nH]c4c(-c5cccc(C)c5)cccc4c3CCN2C(=O)[C@H]1[C@H](C)O	none (no result: Scp-1 inhibitor, STEP block, LMPTP block, NadD inh)
CCCCCN1CCCCC(NC(=O)c2ccccc2C)C1=O (centres undefined)	none (no result: Scp-1 inhibitor, STEP block, LMPTP block, NadD inh)
NS(=O)(=O)c1cccc(NC(=O)c2ccccc2NS(=O)(=O)c2ccc(F)cc2)c1	rCAG RNA binder 38.0 | rCAG binder conf 38.0 | dCAG dye counter 12.0
O=C(N/N=C/C=C/c1ccco1)/C(=C/c1ccccc1)NC(=O)c1ccccc1	rCAG RNA binder 37.5 | rCAG binder conf inactive | dCAG dye counter 13.1
Cc1cc(N2C(=O)C(O)=C(C(=O)c3ccco3)C2c2cccc(Oc3ccccc3)c2)no1 (centres undefined)	rCAG RNA binder 58 | rCAG binder conf 59 | dCAG dye counter 21
CCOC(=O)C1=NOC(C(=O)Nc2cc(C)cc(C)c2)(C(=O)C2CC2)C1 (centres undefined)	none (no result: Scp-1 inhibitor, STEP block, LMPTP block, NadD inh)
O=C1/C(=C\c2ccc(O)cc2)SC(=S)N1Cc1ccccc1	none
COC(=O)c1sc(N2C(=O)C(O)=C(C(=O)c3ccc(C)o3)C2c2cccs2)nc1C (centres undefined)	rCAG RNA binder 48 | rCAG binder conf 48 | dCAG dye counter 17
CC(C)[C@H](NC(=O)c1ccc(Cl)cc1Cl)C(=O)N1CCC[C@H]1C(=O)NCCc1ccccc1Cl	none (no result: Scp-1 inhibitor, STEP block, LMPTP block, NadD inh)
N#C/C(=C\c1ccc(-c2ccc(F)cc2)o1)C(=O)Nc1nc(-c2cccs2)cs1	rCAG RNA binder 36.0 | rCAG binder conf inactive | dCAG dye counter 10.8
O=C(OCCC12CC3CC(CC(C3)C1)C2)c1ccc(NCc2cc(O)ccc2O)cc1	Scp-1 inhibitor 70, rCAG RNA binder 36 | rCAG binder conf inactive | dCAG dye counter 11
Cc1nc(S/C(=C/c2ccc(-c3cc(Cl)ccc3C)o2)C(=O)O)n[nH]1	rCAG RNA binder 50.8 | rCAG binder conf 80.6 | dCAG dye counter 43.9
